pIC50, pKi: −log10 of the molar value. Bounds are passed on as bounds.

Test [1] addresses T1, Beta-lactamase (Enterobacter cloacae, UniProt P05364). The experiment in a line: Inhibition of Enterobacter cloacae beta-lactamase P99 after 5 seconds incubation with nitrocefin substrate by spectrophotometry.
Test [2] addresses T1, Beta-lactamase. In words: Inhibition of Enterobacter cloacae beta-lactamase P99 assessed as nitrocefin hydrolysis after 5 mins enzyme-compound preincubation.
The nature of test [3]: Inhibition of beta-lactamase TEM-1 after 5 seconds incubation with nitrocefin substrate by spectrophotometry. In outline: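 Direct competition with reporter substrate at 37°C: inhibitor concentrations were premixed with 100 µM nitrocefin, and the reaction was started with 0.25 nM purified TEM-1. Nitrocefin hydrolysis was followed spectrophotometrically at 485 nm. Initial velocity over the first 5 s was compared with the no-inhibitor control, and KI was derived by equation 2. Means of at least two independent experiments.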

The nature of test [4]: Inhibition of beta-lactamase KPC-2 assessed as nitrocefin hydrolysis after 5 mins enzyme-compound preincubation. The essentials: (§1)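 Enzyme and inhibitor were preincubated 5 min at 37°C. The inhibitor was tested at 11 concentrations from 1 nM to 100 µM. Final enzyme concentrations were TEM-1 0.25 nM, CTX-M-15 0.35 nM, KPC-2 3 nM and SHV-4 6 nM. Nitrocefin was at 100 µM. Initial rates were read at 485 nm over the first minute. Each value is the mean of at least two independent experiments.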

A short description of test [5]: Inhibition of beta-lactamase SHV-4 assessed as nitrocefin hydrolysis after 5 mins enzyme-compound preincubation. The essentials:
as §1

Test [6] is described as follows: Inhibition of beta-lactamase TEM- 1 assessed as nitrocefin hydrolysis after 5 mins enzyme-compound preincubation. The essentials: as §1
The nature of test [7]: Inhibition of beta-lactamase CTX-M-15 assessed as nitrocefin hydrolysis after 5 mins enzyme-compound preincubation.

T1 sequence (P05364 whole entry): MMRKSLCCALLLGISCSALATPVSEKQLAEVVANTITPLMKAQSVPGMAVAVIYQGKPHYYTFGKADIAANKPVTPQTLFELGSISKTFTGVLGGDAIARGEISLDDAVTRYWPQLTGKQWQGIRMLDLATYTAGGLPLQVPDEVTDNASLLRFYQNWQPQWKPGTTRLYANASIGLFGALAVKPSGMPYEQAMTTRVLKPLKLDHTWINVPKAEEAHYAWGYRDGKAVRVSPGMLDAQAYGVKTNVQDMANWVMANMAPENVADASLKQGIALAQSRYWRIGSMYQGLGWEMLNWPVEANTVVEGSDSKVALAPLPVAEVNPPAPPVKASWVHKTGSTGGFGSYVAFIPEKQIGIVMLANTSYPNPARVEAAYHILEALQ

`NC(=O)[C@@H]1CC[C@@H]2CN1C(=O)N2OS(=O)(=O)O` (relative stereo) [AVIBACTAM]: the pKi – broadly, the Ki on a negative log10 scale, so that one unit is a factor of ten – on Beta-lactamase [1] was 5.11; in test [3] it was 6.59. Moreover, the pIC50 (in general, the IC50 on a negative log10 scale, so that one unit is a factor of ten) was 7.00 at Beta-lactamase [2]; 6.77 in test [4]; 8.52 in test [5]; 8.10 in test [6]; 8.30 in test [7].

For `O=C(O)[C@H]1/C(=C/CO)O[C@@H]2CC(=O)N21` [CLAVULANIC ACID], the pKi in test [3] is 6.10. For the same compound, the figures for the pIC50 in test [4], in test [5] and in test [6] were < 4.00, 8.40 and 7.24, respectively.

`CC1(C)[C@H](C(=O)O)N2C(=O)C[C@H]2S1(=O)=O` [SULBACTAM]: the pIC50 is 4.24 in test [4], 6.59 in test [5], 5.81 in test [6] and 6.64 in test [7].

Consider `C[C@]1(Cn2ccnn2)[C@H](C(=O)O)N2C(=O)C[C@H]2S1(=O)=O` [TAZOBACTAM], for which, in test [3], the negative logarithm of the Ki (pKi) is 7.52. Also, the pIC50 was 4.30 in test [4], 7.26 in test [5], 7.49 in test [6] and 8.22 in test [7].

Values taken from ChEMBL document CHEMBL1687818, “Mechanistic studies of the inactivation of TEM-1 and P99 by NXL104, a novel non-beta-lactam beta-lactamase inhibitor” (Antimicrob Agents Chemother, 2010).
